From ChEMBL document CHEMBL4513216, “Probing the Open Global Health Chemical Diversity Library for Multistage-Active Starting Points for Next-Generation Antimalarials” (ACS Infect Dis, 2020)

Test: Toxicity liver stage against HepG2, at 10uM
Assay type: cell-based
Design: test concentration 10 uM, cell line HepG2-A16-CD81EGFP
Conditions: human, HepG2-A16-CD81EGFP cells; read-out: INHIBITION
Summary of the method: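 Uninfected HepG2-A16-CD81EGFP cells, 3 × 10^3 per well, 1536-well, plated on prespotted compound at 10 μM final, parasite-free screening media added to match infected plates; puromycin 10 μM positive, DMSO 0.5% negative; run in parallel with 48 h PbLuc assay at 37 °C, 5% CO2; viability by CellTiter-Glo luminescence, normalized to controls.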

| Structure (SMILES) | cytotoxicity at 10 µM |
| --- | --- |
| Cc1cc(C)c2cc(C(=O)N3CCN(Cc4ccco4)CC3)[nH]c2c1 | -51.4% |
| CC1CCN(C(=O)c2ccnc(-n3cncn3)c2)c2ccccc21 (configuration not stated) | 13% |
| O=C(N[C@@H]1CNCCC[C@H]1O)c1ccc(OCCN2CCCC2)cc1 | -0.155% |
| COCC(=O)Nc1ccc([C@@H](O)[C@H]2COCC(=O)N2C)cc1 | 10.3% |
| CNC(=O)[C@@H]1[C@H]2CN(Cc3ccccn3)CCN2C[C@H]1c1ccccc1 | 3.38% |
| O=C(C1CCC1)N1CCC(=O)N(C2CC2)Cc2cc(F)ccc21 | -7.76% |
| CC(C)C1SCC(=O)Nc2c1cnn2-c1ccc(F)cc1 (configuration not stated) | 1.23% |
| Cn1cnc2cc(CCC(=O)Nc3n[nH]c(C4CCCO4)n3)ccc21 (configuration not stated) | -0.863% |
| CCOc1nn(CC)cc1-c1nnc(SCc2cccnc2)n1CC | -0.244% |
| CSCCC(C)(O)CNC(=O)c1ccsc1 (configuration not stated) | -4.57% |
| COC1(CNC(=O)c2cccc(C#N)c2)CCSC1 (configuration not stated) | -7.93% |
| O=C1CCC2(CCCN(C(=O)NCc3ccccc3)CC2)N1 (configuration not stated) | 5.23% |
| CC(C)NC(=O)CC1COC2(CCN(Cc3ccco3)CC2)C1 (configuration not stated) | -0.567% |
| Cc1noc(C)c1C(=O)N1C[C@@H]2CCCO[C@@H]2[C@H](N(C)C)C1 | 9.85% |
| CC(C)NC(=O)c1ccc2nnc(C3CCN(C(=O)NC(C)C)C3)n2c1 (configuration not stated) | -5.42% |
| O=S(=O)(c1cccs1)N1CCN2C[C@H](OCC3CC3)C[C@H]2C1 | 11.9% |
| Cc1ncnc2c1CCN(C(=O)c1cccc(F)c1)CC2 | 8.27% |
| CCOCC1COCCC12CCN(C(=O)CCOC)CC2 (configuration not stated) | -6.4% |
| O=C(N1CCOCC1)[C@@]12CCO[C@@H]1CCN(C1CCCC1)C2 | 7.83% |
| O=C1CC(c2ccc(C(=O)O)cc2)c2ncn(-c3ccccc3)c2N1 (configuration not stated) | -1.04% |
| c1ccc(CN2CC[C@H]3CO[C@H](CNc4ncccn4)[C@H]3C2)nc1 | -9.63% |
| Cc1nn(C)cc1CN(C)C(=O)c1cnccn1 | -5.2% |
| CCn1ncc(Nc2[nH]cnc3nc(C)nc2-3)c1C | 3.26% |

| Structure (SMILES) | cytotoxicity at 10 µM |
| --- | --- |
| CSc1ncnc(NCc2ccco2)c1C#N | 0.0868% |
| CC(=O)N1CC(C(=O)NC(C)c2cnn(C)c2C)C1 (configuration not stated) | 4.65% |
| Cn1cc(-c2ccc(C3CCCCN3Cc3cccnc3)cn2)cn1 (configuration not stated) | 11.6% |
| CN(C)Cc1cnc(CC2CCN(CCc3ccccc3)CC2)cn1 | -6.07% |
| CNC(=O)C1CN(C)CCN(CCCOc2ccccc2F)C1 (configuration not stated) | -1% |
| Fc1cccc(-c2nccnc2C2CCCNC2)c1 (configuration not stated) | -16.5% |
| Nc1nonc1C(=O)N1Cc2ccccc2OC2(CCOCC2)C1 | -29.5% |
| NCc1cnn(-c2ccccc2C(=O)NCCc2ccncc2)c1 | 0.664% |
| COCC(=O)N1CCC(c2cncc(-c3cccc(F)c3)n2)CC1 | -11.3% |
| CNC(=O)Cc1ccc(NC(=O)NC2(c3cccc(F)c3)CC2)cc1 | 5.74% |
| N#Cc1cn(C2CC2)c(=O)n(Cc2cc(-c3cccs3)on2)c1=O | 0.38% |
| NC(=O)CSCC(=O)NC1(c2cccc(Br)c2)CC1 | -13.9% |
| CN(Cc1nnc2ccccn12)C(=O)CCNC(=O)C(C)(C)C | 12.5% |
| CNC(=O)COc1c(F)cc(Br)cc1C(C)=O | 1.44% |
| Cc1ccccc1SCC(=O)NC1CCC(O)CC1 (configuration not stated) | 9.58% |
| CC(C)CCC(=O)N1CCC2(CC1)OCCO2 | -0.457% |
| Cn1cc(CNC(=O)c2cc3c(s2)CCCCC3)cn1 | -12% |
| Cc1cc(C)c(CNC(=O)N2CCC(N3CCCC3)CC2)c(=O)[nH]1 | -3.52% |
| COC(=O)COc1ccc(-c2noc(C3CCCO3)n2)cc1 (configuration not stated) | 1.07% |
| COc1ccc(OCC(O)CN2CCN(c3nccs3)CC2)cc1 (configuration not stated) | -3.82% |
| c1cncc(-c2noc(CNC3CCCN(c4cccnn4)C3)n2)c1 (configuration not stated) | 3.26% |
| CN(C(=O)Cc1ccc(NC(=O)NC2CC2)cc1)c1ccccc1 | 6.35% |
| COc1cccc2[nH]cc(CCNC(=O)N3CCCC3CO)c12 (configuration not stated) | -10.1% |

| Structure (SMILES) | cytotoxicity at 10 µM |
| --- | --- |
| c1ccc(-c2noc(CN3CCc4c(ncn4C4CC4)C3)n2)nc1 | -5.11% |
| Cc1cccc(N(CCC(N)=O)C(=O)c2cc(-n3cccn3)ccn2)c1 | -1.5% |
| Cc1ccc(C(=O)N2CCCCC2CNC(N)=O)s1 (configuration not stated) | -0.519% |
| Cc1cccc(OCC(=O)N(C)C2CCN(CC3CCOC3)CC2)c1 (configuration not stated) | -6.22% |
| CC(C)c1cccc(NC(=O)N2CC(N(C)C)C2)c1 | 9.12% |
| COCCC(Cc1cccc(Br)c1)C(=O)O (configuration not stated) | 9.21% |
| CSCCC(NC(=O)c1ccco1)C(=O)N(C)Cc1ccsc1 (configuration not stated) | -0.0681% |
| Cc1noc(C)c1CNC(=O)N1Cc2ccccc2N(C)CC1C (configuration not stated) | -2.42% |
| Cc1cnn(C2CN(Cc3noc(-c4ccccc4)n3)C2)c1 | -1.52% |
| Cc1ccc2nc(NCCCN3CCCCCC3=O)n(C)c(=O)c2c1 | 7.04% |
| COC(=O)CNC(=O)CCCn1cnc2ccccc2c1=O | -7.48% |
| CC(=O)NC1CCN(c2ccc(C#N)cc2C(F)(F)F)CC1 | 0.536% |
| CCC(C(=O)N1CCCN(CCN(C)C)CC1)N1CCCC1=O (configuration not stated) | 4.38% |
| CNC(=O)C1CCCCN1C(=O)C1CCN(S(C)(=O)=O)CC1 (configuration not stated) | 6.03% |
| CCc1nc(CN(C)CC2CCN(CC(C)O)CC2)no1 (configuration not stated) | -10.3% |
| Cn1cc(CN2CCC3(CC2)CN(c2cccnc2)C(=O)CO3)cn1 | -103% |
| C[C@@H]1CN(C(=O)c2cccn2C)C[C@]12CCN(c1ccsc1)C2=O | -83.8% |
| O=C1CC(c2ccccc2)C2(CCN(Cc3ccncc3)CC2)N1 (configuration not stated) | -4.72% |
| O=C(Nc1cccnc1)[C@@H]1C[C@H]2OCC[C@H]2N(Cc2nccs2)C1 | 5.02% |
| Cc1ccc(CNCC2Cn3nnc(-c4cnn(C)c4)c3CO2)o1 (configuration not stated) | 2.42% |
| Cc1noc(-c2ccc(N3CCN(Cc4nccn4C)CC3)nc2)n1 | 3.19% |
| COc1ccc(CN(C)C2CCN(C(=O)C(C)C)CC2)c2cccnc12 | 12.5% |
| CN(Cc1ccccc1)c1ncccc1CNC(=O)c1ccnn1C | -1.37% |

| Structure (SMILES) | cytotoxicity at 10 µM |
| --- | --- |
| CCC[C@@H]1CN(C(=O)c2ccccc2C(C)=O)C[C@H]1N(C)C | -0.254% |
| COC[C@@H]1CCCN1C(=O)CCc1c(C)nn(C)c1C | 5.01% |
| CCn1cc(CN2CCCN(C3Cc4ccccc4C3)CC2)cn1 | 2.66% |
| CCc1nc(CNC(=O)c2ccc(C(C)N3CCCCC3)o2)cc(=O)[nH]1 (configuration not stated) | -13.6% |
| O=C1CC(NCc2cnc(-c3cccs3)nc2)CN1c1ccccc1 (configuration not stated) | 1.58% |
| CCC(CO)N(C/C(C)=C/c1ccco1)Cc1ccccn1 (configuration not stated) | -2.46% |
| COCc1ncn(Cc2nc(-c3ccc(OC)cc3F)oc2C)n1 | -92.7% |
| c1cncc(-c2noc(CNc3ncnc4c3CCNCC4)n2)c1 | 3.18% |
| CC(=O)c1cc(CN2CCCCC2c2nc3cc(F)ccc3[nH]2)cs1 (configuration not stated) | -1.08% |
| CCCn1cc(-c2cc(C(=O)N(C)C)c3ccc(C)cc3n2)cn1 | 4.99% |
| COc1cc2c(cc1OC)CN(C(C(=O)O)c1c(C)nn(C)c1C)CC2 (configuration not stated) | -3.14% |
| CCn1cnnc1C1CCN(C(=O)c2cccc(C)c2C)CC1 | -3.61% |
| CC(=O)N(C)c1nc(CN2CCCC2Cn2cncn2)cs1 (configuration not stated) | -1.01% |
| COC(=O)c1cccn1C1CCN(C(=O)c2cc(F)ccc2C)CC1 | -2.13% |
| O=C(COC1CCCC1)NS(=O)(=O)c1ccc2c(c1)OCCCO2 | -15.3% |
| O=C(CCc1ccsc1)Nc1cccnc1N1CCCC1 | -7.07% |
| CS(=O)(=O)NC1CCN(C(=O)NCc2cc[nH]n2)CC1 | -6.37% |
| CN(Cc1cccc(F)c1)C(=O)c1cc2c([nH]c1=O)CCCC2=O | -7.45% |
| O=C(c1cc2c(s1)CCOC2)N1CCCC1Cn1cccn1 (configuration not stated) | -2.06% |
| COCc1nc(C(=O)NS(=O)(=O)c2cc(Br)ccc2C)cs1 | -1.66% |
| O=C(COC1CCCC1)Nc1ncn(CC(=O)N2CCCCCC2)n1 | -8.16% |
| CCC(C)N(C)CCNC(=O)c1ccccc1OCCOC (configuration not stated) | 0.386% |
| CC(C)C(=O)NC1CCCN(C(=O)c2ccccc2O)C1 (configuration not stated) | -2.55% |

| Structure (SMILES) | cytotoxicity at 10 µM |
| --- | --- |
| Cc1ccc(NC2CCN(C(=O)CCCn3ccnc3C)CC2)nn1 | -11.8% |
| CCN1CCN(C(=O)c2cnn(-c3ccccc3Cl)c2)CC1 | -11.5% |
| Cc1nc(-c2ccccc2)n(CC(=O)NCC(C)C)n1 | -2.97% |
| O=C(C1CC1)N1CCC2(CC1)CNc1ccc(F)cc12 | 11% |
| CC(C)c1ncc(CN2CCC(CO)C2)cn1 (configuration not stated) | -25.8% |
| CN(C)C(=O)CN1CCC2(CCCN(Cc3cccs3)C2)C1=O (configuration not stated) | -113% |
| COCC1CN(Cc2ccc(F)cc2)Cc2nn(C)cc21 (configuration not stated) | -81.4% |
| CC(C)Oc1ncnc2c1CCN(Cc1ccoc1)CC2 | 2.56% |
| COC[C@@H]1CCC[C@]12CN(Cc1ccco1)CCO2 | -4.89% |
| COCCC(=O)N1C[C@H]2CN(Cc3cccnc3)C(=O)[C@H]2C1 | -0.95% |
| CC(C)C(=O)N1CCC2(CCN2CC2CC2)C1 (configuration not stated) | 8.98% |
| CNC(=O)c1cc2c(nc1NCC1CC1)CCN(CC1CC1)CC2 | 0.864% |
| COCCN1CCC2(CCN(CC3CC3)CC2)C1=O | 7.55% |
| CC(C)Nc1ncnc2c1CCN(C(=O)Cc1ccccn1)CC2 | 3.3% |
| COCCN1CCO[C@@H]2CN(C(=O)Cc3ccc(F)cc3)CC[C@@H]2C1 | 7.07% |
| c1cnc(N2CCOC3(CCN(CC4CCOC4)CC3)C2)nc1 (configuration not stated) | -0.777% |
| COCCNC(=O)[C@@]12CCO[C@@H]1CCN(Cc1scnc1C)C2 | -10.6% |
| Cc1cccc(CN2CCC3(CCCN(C(=O)NC(C)C)C3)C2=O)n1 (configuration not stated) | 7.51% |
| CCn1cc2c(n1)CN(S(=O)(=O)c1cccnc1)CC2COC (configuration not stated) | 5.74% |
| CC(C)C(=O)N1CCCC2(CC(C(=O)NCc3cccnc3)=NO2)C1 (configuration not stated) | -2.77% |
